Screening results deposited in PubChem BioAssay by several laboratories.
TRPC4 block = TRPC4 (mouse) channel inhibition. Q9QUQ5. HEK293 TRPC4beta/mu-opioid, DAMGO-evoked Fluo4 calcium flux; hits give low values. B-score at 10 µM. 300,000 tested, 0.39% active. AID 2247;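 active = B-score over 3 SD under the library average, no early fluorescence shift, positive overall ratio signal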
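Assay system – HEK293 line stably carrying TRPC4beta and mu-opioid receptor · Doses – single dose · Detection – Fluo4 calcium-dye fluorescence, kinetic read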
TRPC4 PAM = TRPC4 (mouse) allosteric potentiation | HEK293 TRPC4beta/mu-opioid, DAMGO EC20, Fluo-4 Ca2+ flux; hits give high values | Q9QUQ5 | AID 2227 | 310,000 tested, 0.42% active | B-score at 10 µM;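 active = B-score of calcium response area above 5 SD of library B-scores, with initial fluorescence ratio within 5 SD of library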;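 also: B-score of integrated fluorescence ratio over time as area under calcium response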
TRPC6 act = activates the mouse TRPC6 cation channel | Q61143 | HEK293-TRPC6 membrane potential dye fluorescence; hits give high values | B-score at 10 µM | 310,000 tested, 0.13% active | AID 2550;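 active = B-score of the integrated fluorescence ratio above library mean plus 3 SD, and starting fluorescence ratio within library mean plus 5 SD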;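 also: higher score means more depolarization so channel activation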
Target sequence (Q61143 whole entry, looked up): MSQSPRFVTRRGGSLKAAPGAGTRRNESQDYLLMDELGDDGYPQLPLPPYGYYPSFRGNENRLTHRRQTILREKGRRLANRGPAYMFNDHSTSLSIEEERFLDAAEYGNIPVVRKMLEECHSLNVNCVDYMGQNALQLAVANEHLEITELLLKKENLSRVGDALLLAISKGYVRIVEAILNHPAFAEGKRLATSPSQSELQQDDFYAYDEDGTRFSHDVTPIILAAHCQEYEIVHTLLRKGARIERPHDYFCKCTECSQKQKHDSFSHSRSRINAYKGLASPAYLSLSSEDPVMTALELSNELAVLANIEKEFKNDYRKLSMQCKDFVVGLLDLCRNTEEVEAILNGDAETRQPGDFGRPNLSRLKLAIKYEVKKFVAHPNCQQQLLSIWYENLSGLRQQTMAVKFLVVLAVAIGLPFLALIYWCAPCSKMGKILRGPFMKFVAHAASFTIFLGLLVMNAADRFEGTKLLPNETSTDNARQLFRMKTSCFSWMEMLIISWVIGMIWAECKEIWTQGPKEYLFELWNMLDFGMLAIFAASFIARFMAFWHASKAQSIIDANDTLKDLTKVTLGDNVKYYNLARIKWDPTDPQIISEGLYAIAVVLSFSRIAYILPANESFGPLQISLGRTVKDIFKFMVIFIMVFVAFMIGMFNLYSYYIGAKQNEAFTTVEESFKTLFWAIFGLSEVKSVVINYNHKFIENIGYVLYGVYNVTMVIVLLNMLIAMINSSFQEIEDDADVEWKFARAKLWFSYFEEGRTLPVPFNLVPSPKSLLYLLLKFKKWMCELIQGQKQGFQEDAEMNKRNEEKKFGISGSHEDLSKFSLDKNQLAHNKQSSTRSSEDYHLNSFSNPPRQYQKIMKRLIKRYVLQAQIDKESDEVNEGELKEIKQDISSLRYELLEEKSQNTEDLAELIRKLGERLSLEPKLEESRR
Pemphigus Ab inh = blocks pemphigus antibody binding to human desmoglein-3. P32926. DSG3-coupled beads, scFv-anti-DSG3-GFP binding, flow cytometry; hits give low values. binding (percent of control), % at 10 µM. 310,000 tested, 0.48% active;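 active = binding more than 3 SD below its plate's average and above zero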;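 also: hits lower antibody fragment binding to DSG3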
TRPC6 inhibitor = blocks the mouse TRPC6 cation channel; Q61143; HEK293-TRPC6, membrane potential dye, ACh-evoked depolarization; hits give low values; B-score at 10 µM; 310,000 tested, 1.1% active;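 active = B-score under library mean minus 3 SD, initial fluorescence not abnormally high, positive integrated signal ratio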;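 also: B-score derived from integrated fluorescence ratio over the kinetic read; more negative B-score means stronger inhibition of depolarization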
TRPC4 act = activators of mouse TRPC4 channel. 310,000 tested, 0.49% active. Q9QUQ5. B-score at 10 µM. HEK293 TRPC4beta/mu-opioid, Fluo4 calcium fluorescence; hits give high values;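 active = B-score above 5 SD of library B-scores, and initial fluorescence ratio not above library mean plus 5 SD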;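 also: positive B-score marks a calcium rise read as TRPC4 activation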
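Assay system: HEK293 cells stably co-expressing mouse TRPC4beta and mu-opioid receptor / Timing: Fluo4 dye loading 45 min at room temperature, 110 s recording / Signal: Fluo4 calcium-sensitive dye fluorescence, kinetic, 1 Hz baseline / Read-out: integrated baseline-normalised fluorescence ratio, converted to per-well B score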
* hit, by the source's call; i = inactive; u = inconclusive; x = no result shown. Shown are actives, neighbours in structure and some others; about 2.5% of the full set was active somewhere.

SMILES	TRPC4 block	TRPC4 PAM	TRPC6 act	Pemphigus Ab inh	TRPC6 inhibitor	TRPC4 act
CN(CC(=O)Nc1c(Cl)cccc1Cl)C(=O)CC1Sc2ccccc2NC1=O (configuration not stated)	-6*	i	i	105	i	i
COc1ccccc1/C=C/C(=O)NCCc1ccccn1	i	i	i	106	i	i
CC1(C)CC(NCCN2CCN(C3=CC(=C(C#N)C#N)CC(C)(C)C3)CC2)=CC(=C(C#N)C#N)C1	x	i	i	100	i	55*
Cc1cccc(N(C(=O)c2snc(C(N)=O)c2N)C(C(=O)NCC2CCCO2)c2ccc3ncccc3c2)c1 (configuration not stated)	-6*	i	i	113	i	i
COc1cc(OC)cc(C(=O)OCc2cc3ccccc3[nH]c2=O)c1	i	i	i	80*	i	i
CC(C)Oc1ccccc1/C=N/n1nnnc1N	i	i	i	97	i	i
COC(=O)CCC(=O)Nc1ccc(N=Nc2ccccc2)cc1	i	i	i	-11*	i	i
Cc1cccc(C(=O)Oc2cccc3c(O)cccc23)c1	i	i	i	139	i	i
O=C(Nc1ccc2nc(N3CCOCC3)sc2c1)c1cc2ccccc2o1	x	x	x	97	x	x
Cc1cccc2cc(C(c3nnnn3Cc3ccccc3)N3CCN(C)CC3)c(=O)[nH]c12 (configuration not stated)	i	i	i	100	i	47*
Cc1cc(OCC(=O)NC2CCCCC2)ccc1Cl	i	27*	i	103	i	i
N=c1c2c3c(sc2ncn1N)CCC3	i	i	i	106	i	i
Cc1nn(C(=O)c2cccnc2)c(C)c1Sc1ccccc1	-6*	i	i	101	i	i
c1ccc2c(-c3[nH]ncc3CNCCCn3ncc4ccccc43)cccc2c1	i	i	i	115	i	64*
CC(OCC(O)CN(C)CCOc1ccccc1)c1ccc(Cl)cc1 (configuration not stated)	-6*	i	i	101	i	i
O=C(O)/C=C\C(=O)Nc1ccc(N2CCN(c3ccc(Cl)c(Cl)c3)CC2)cc1	-6*	i	i	104	i	i
O=C(CCn1cnnn1)N1CCCC(Nc2ccc(F)c(F)c2)C1 (configuration not stated)	i	i	i	98	i	i
CC(=C1C(=O)c2ccccc2C1=O)N1CCN(CCN=CC2=C(O)CC(C)(C)CC2=O)CC1	i	i	i	90	i	i
O=C(COc1ccc(Br)cc1)Nc1cc(S(=O)(=O)N2CCCCC2)ccc1N1CCCCC1	i	i	i	98	i	i
CCSC1=N/C(=C\c2ccc(C(=O)O)cc2)C(=O)S1	i	i	i	95	i	i
CC(=O)c1nnn(-c2nc(N)nc(N(c3ccccc3)c3ccccc3)n2)c1C	i	i	i	99	i	i
CCSc1nc2c(c(=O)n1Cc1ccccc1)SC(C)C2 (configuration not stated)	-6*	i	i	111	i	i
COCCN(C(=O)c1ccc(N(C)S(=O)(=O)c2ccc(C)cc2)cc1)c1c(N)n(CC(C)C)c(=O)[nH]c1=O	x	x	x	104	x	x
Cc1cc(C)c2cc(C(=O)Nc3ccccc3)[nH]c2c1	i	i	i	111	i	i
O=C(c1ccc(S(=O)(=O)Nc2ccccc2)cc1)N1CCCC(C(F)(F)F)C1 (configuration not stated)	i	i	i	u	i	54*
SMILES	TRPC4 block	TRPC4 PAM	TRPC6 act	Pemphigus Ab inh	TRPC6 inhibitor	TRPC4 act
O=C(NCCCO)c1ccc2nc(-c3ccco3)c(-c3ccco3)nc2c1	x	x	x	36*	x	x
Cc1ccc(C2N(c3cccc(Cl)c3)C(=O)C3CCCN32)o1 (configuration not stated)	i	33*	i	104	i	i
COc1cccc2[nH]c(C(=O)NCc3ccccc3)cc12	i	i	i	101	i	i
OCCN(CC#CCC(O)(c1ccccc1)C1CCCC1)CCO (configuration not stated)	i	i	i	x	i	i
Cc1cc(NC(=O)c2ccc(C#N)cc2)on1	i	i	i	104	i	i
Cc1ccc(NC(=O)CCC(=O)NNC(=O)Nc2cccc(Cl)c2)c(C)c1	i	i	i	103	i	i
C=CCSc1nnc2n(-c3ccccc3OC)c(=O)c3c4c(sc3n12)CCC4	-6*	i	i	x	i	i
CS(=O)(=O)N1CCN(c2ccc([N+](=O)[O-])c(NCc3cccnc3)c2)CC1	i	i	i	25*	i	i
CN(C)S(=O)(=O)c1ccc(Cl)c(C(=O)NC2CCN(Cc3ccccc3)C2)c1 (configuration not stated)	i	19*	i	118	i	i
Nc1c2c(nc3sc4c(c13)CCCCC4)CCCCC2	-5*	i	i	121	i	i
CC1CCCCN1C(=O)c1cccc(NC2=C(Cl)C(=O)N(Cc3ccccc3)C2=O)c1 (configuration not stated)	x	x	x	95	x	x
Cn1c(SCCOc2ccccc2F)nc2ccccc2c1=O	i	16*	i	127	i	i
N#Cc1ccc(NC(=O)COC(=O)CSc2nnc(-c3ccc(Cl)cc3)o2)cc1	i	i	i	87	i	i
COc1ccc(C(CNC(=O)CSc2ccc(Br)cc2C)N2CCOCC2)cc1 (configuration not stated)	i	i	i	104	i	i
O=S(=O)(c1ccc(F)cc1)N1CCN(c2ccccn2)CC1	i	i	i	93	i	i
C[C@H]1COC(=O)[C@@H](NC(=O)OCC2c3ccccc3-c3ccccc32)C/C=C\C[C@H](CC(=O)NCCO)C(=O)N1	x	x	x	100	x	x
CC(=O)N1N=C(c2c(-c3ccccc3)c3cc(C)ccc3[nH]c2=O)CC1c1ccco1 (configuration not stated)	i	24*	i	x	i	i
CCOC(=O)C1CCN(S(=O)(=O)c2ccc3c(c2)N(C(C)=O)CC(C)S3)CC1 (configuration not stated)	i	i	i	85	i	i
CN(C)C(CNC(=O)CCc1nc2ccccc2s1)c1ccccc1 (configuration not stated)	-7*	i	i	102	i	i
